This note sets out measurements from ChEMBL document CHEMBL1129060, “N6,C8-distributed adenosine derivatives as partial agonists for adenosine A1 receptors” (J Med Chem, 1996).

Values joined by “and” are separate entries in the source; they are usually repeats but may differ in a detail not shown here. Equal entries are not always repeated.

As usually defined, the Ki is a measure of affinity in units of concentration, obtained from inhibition or displacement.

Assay [1] concerns the target T1, Adenosine receptor A1 (Rattus norvegicus) (UniProt P25099).
T1 sequence (whole entry): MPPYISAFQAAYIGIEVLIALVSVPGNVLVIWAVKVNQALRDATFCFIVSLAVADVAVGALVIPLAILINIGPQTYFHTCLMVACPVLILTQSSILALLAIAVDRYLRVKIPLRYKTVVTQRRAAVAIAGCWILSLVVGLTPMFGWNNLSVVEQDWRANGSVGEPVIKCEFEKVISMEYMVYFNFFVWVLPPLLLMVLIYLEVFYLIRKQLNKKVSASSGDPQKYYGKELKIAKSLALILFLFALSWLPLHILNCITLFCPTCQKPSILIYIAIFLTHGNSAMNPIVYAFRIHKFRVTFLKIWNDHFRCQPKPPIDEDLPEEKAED
Briefly: Relative affinities for rat Adenosine A1 receptor in the presence and absence of GTP. The method in brief: (§1)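 Rat cortical membranes. [3H]DPCPX displacement run with and without 1 mM GTP. The GTP shift is the ratio of apparent Ki with GTP to Ki without GTP. Data from two to three independent experiments, each in duplicate.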

The target in assay [2] is T2, Adenosine receptor A1 (Rattus norvegicus, UniProt P25099).
T2 sequence (P25099 whole entry): T1 sequence (whole entry)
Put plainly: Displacement of [3H]DPCPX (with GTP) from Adenosine A1 receptor of rat cortical membrane. Put shortly:
(§2)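 Rat cerebral cortex membranes, antagonist radioligand [3H]DPCPX, displacement run both with and without 1 mM GTP. Apparent Ki derived under each condition; their ratio gives the GTP shift. Two to three independent experiments, each in duplicate.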
In general terms: Displacement assays read how much labelled ligand stays bound in the presence of the test substance.

The target of assay [3] is T2, Adenosine receptor A1. Briefly: Displacement of [3H]DPCPX (without GTP) from Adenosine A1 receptor of rat cortical membrane. Put shortly:
as §2

In another assay the target is Adenosine A2 receptor (Rattus norvegicus, UniProt P29276+P30543). Briefly: Displacement of [3H]-CGS- 21680 from Adenosine A2 receptor of rat striatal membranes. The format is cell membranes, Membrane.
Assay [4] relates to Rattus norvegicus. Briefly: Effect on heart rate was measured after intravenous administration (4.8 mg/kg) in rat. In kind it is functional. Put shortly:
(§3)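 Conscious, free-ranging, normotensive male SPF Wistar rats (200-250 g). Intravenous infusion in 20% (v/v) DMSO/water; vehicle-only controls. Arterial catheter; 30 min accommodation. Heart rate and arterial blood pressure recorded continuously from 15 min before dosing (baseline) through 5.5 h. Dosing done between 10:00 and 11:00 a.m. Values given as means ± SE.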

Assay [5] has as its system Rattus norvegicus. Put plainly: Maximum reduction heart rate of rat at a dose of 4.8 mg/kg. The format is functional. The method in brief:
as §3

In assay [6] the test system is Rattus norvegicus. Put plainly: Mean arterial pressure was recorded in conscious, normo tensive and unrestrained rats that received an intravenous infusion of drugs at a dose of 4.8 mg/kg. In kind it is functional, Artery. Put shortly:
as §3

Assay [7] has as its system Rattus norvegicus. Briefly: Maximum reduction heart rate of ratat a dose of 0.20 mg/kg. The note with it: dose 0.2 mg/kg. The format is functional. The method in brief:
(§4)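 Adult male SPF Wistar rats (200-250 g), conscious, free-ranging, arterial catheter. 30 min accommodation, then 15 min baseline recording before i.v. infusion in 20% (v/v) DMSO/water. Arterial pressure and heart rate monitored continuously for 5.5 h. Vehicle-only controls; dosing 10:00-11:00 a.m. Maximum reduction from pre-administration level reported as mean ± SE.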

The subject of assay [8] is Rattus norvegicus. Briefly: Mean arterial pressure was recorded of conscious, normo tensive and unrestrained rats that received an intravenous infusion of drugs at a dose of 0.20 mg/kg. The format is functional, Artery. The following applies: dose 0.2 mg/kg. Put shortly: as §4
For assay [9], the system named is Rattus norvegicus. Briefly: Maximum reduction heart rate of rat at a dose of 0.20 mg/kg. The format is functional. The following applies: dose 0.2 mg/kg. Put shortly:
as §4

For assay [10], the target named is T2, Adenosine receptor A1. Put plainly: Binding affinity for adenosine A1 receptor from rat cortical membrane using [3H]DPCPX without GTP. Put shortly: as §1
In assay [11] the test system is Rattus norvegicus. Briefly: Effect on heart rate was measured after intravenous administration (8 mg/kg) in rat. In kind it is functional. The method in brief:
as §4

The test system of assay [12] is Rattus norvegicus. Put plainly: Maximum reduction heart rate of rat at a dose of 8.0 mg/kg. In kind it is functional. Put shortly:
as §4

For assay [13], the system named is Rattus norvegicus. Put plainly: Mean arterial pressure was recorded in conscious, normo tensive and unrestrained rats that received an intravenous infusion of drugs at a dose of 8 mg/kg. In kind it is functional, Artery. Put shortly: as §4

For the compound `CCCNc1nc2c(N)ncnc2n1C1O[C@H](CO)[C@@H](O)[C@H]1O` (some centres not stated), in assay [1], the GTP shift stood at 5.8. For the same compound, the values for the Ki at Adenosine receptor A1 [2], at Adenosine receptor A1 [3] (read-out: Ki) and at Adenosine A2 receptor were 34700 nM, 5960 nM and 4960 nM, respectively.
For `CCCNc1ncnc2c1nc(NC1CCCC1)n2C1O[C@H](CO)[C@@H](O)[C@H]1O` (some centres not stated), in that order: 1.1, 1760 nM, 1590 nM and 59400 nM.
`CCCNc1nc2c(NC3CCCC3)ncnc2n1[C@@H]1O[C@H](CO)[C@@H](O)[C@H]1O` gave a Heart rate in the assay with Rattus norvegicus [4] of 344 beats min-1. Moreover, in assay [1], the GTP shift is 3. Besides, the Ki worked out at 1050 nM at Adenosine receptor A1 [2], 350 nM on Adenosine receptor A1 [3] (read-out: Ki) and 7670 nM at Adenosine A2 receptor. The Reduction in the assay with Rattus norvegicus [5] is 20% and 15%. Also, the MAP with Rattus norvegicus [6] was 90 mmHg.
On to `CCNc1nc2c(N)ncnc2n1C1O[C@H](CO)[C@@H](O)[C@H]1O` (some centres not stated), for which the GTP shift in assay [1] was determined as 3.6. The Ki on Adenosine receptor A1 [2] was found to be 23800 nM; at Adenosine receptor A1 [3] (read-out: Ki), 6560 nM; at Adenosine A2 receptor it was 3970 nM.
With `Nc1ncnc2c1nc(NC1CCCC1)n2C1O[C@H](CO)[C@@H](O)[C@H]1O` (some centres not stated), on Adenosine receptor A1 [3], the inhibition constant (Ki) result is given as “Not Active”.
For the compound `CNc1ncnc2c1nc(NC1CCCC1)n2[C@@H]1O[C@H](CO)[C@@H](O)[C@H]1O`, the GTP shift in assay [1] worked out at 2.8. Also, the Ki was found to be 15700 nM on Adenosine receptor A1 [2], 5610 nM at Adenosine receptor A1 [3] (read-out: Ki) and 101000 nM at Adenosine A2 receptor.
The matching figures for `CNc1nc2c(N)ncnc2n1[C@@H]1O[C@H](CO)[C@@H](O)[C@H]1O`: 7.7, 18600 nM, 2420 nM and 1850 nM.
Regarding `CCCCNc1nc2c(N)ncnc2n1[C@@H]1O[C@H](CO)[C@@H](O)[C@H]1O`, in assay [1], the GTP shift was determined as 4. Besides, the inhibition constant (Ki) at Adenosine receptor A1 [2] was 45500 nM; on Adenosine A2 receptor it was 11500 nM.
Take `OC[C@H]1O[C@@H](n2cnc3c(NC4CCCC4)ncnc32)[C@H](O)[C@@H]1O` [N6-CYCLOPENTYLADENOSINE]: the Reduction in the assay with Rattus norvegicus [7] and in the assay on Rattus norvegicus [9] was 54% in each case. In the assay on Rattus norvegicus [4], the Heart rate came out at 345 beats min-1. The MAP in the assay with Rattus norvegicus [8] was 109 mmHg. The Ki on Adenosine A2 receptor was found to be 580 nM.
Consider `CNc1nc2c(NC3CCCC3)ncnc2n1[C@@H]1O[C@H](CO)[C@@H](O)[C@H]1O`, for which the Heart rate in the assay on Rattus norvegicus [4] worked out at 334 beats min-1. Besides, the GTP shift in [1] is 3.8. Besides, the Ki on Adenosine receptor A1 [2] amounted to 980 nM; on Adenosine A2 receptor, 20800 nM; on Adenosine receptor A1 [10], 260 nM. In the assay on Rattus norvegicus [5], the Reduction is 34% and 50%. In the assay on Rattus norvegicus [6], this compound had an MAP of 105 mmHg.
For the compound `CCNc1nc2c(NC3CCCC3)ncnc2n1[C@@H]1O[C@H](CO)[C@@H](O)[C@H]1O`, in the assay on Rattus norvegicus [4], the Heart rate came to 350 beats min-1. For the same compound, in assay [1], the GTP shift was 2.8. The Ki on Adenosine receptor A1 [2] stood at 1330 nM; at Adenosine receptor A1 [3] (read-out: Ki), 470 nM; on Adenosine A2 receptor it was 10100 nM. In addition, in the assay with Rattus norvegicus [5], the Reduction was 25% and 24%. In the assay with Rattus norvegicus [6], this compound gave an MAP of 100 mmHg.
Consider `CCCCNc1ncnc2c1nc(NC1CCCC1)n2[C@@H]1O[C@H](CO)[C@@H](O)[C@H]1O`, for which the GTP shift in assay [1] worked out at 1.1. The results for the Ki on Adenosine receptor A1 [2], on Adenosine receptor A1 [3] (read-out: Ki) and on Adenosine A2 receptor were 860 nM, 760 nM and 35300 nM, respectively.
For `CCNc1ncnc2c1nc(NC1CCCC1)n2[C@@H]1O[C@H](CO)[C@@H](O)[C@H]1O`, in that order: 4.1, 1260 nM, 310 nM and 30200 nM.
For the compound `OC[C@H]1O[C@@H](n2c(NC3CCCC3)nc3c(NC4CCCC4)ncnc32)[C@H](O)[C@@H]1O`, the GTP shift in assay [1] stood at 1.2. The figures for the Ki at Adenosine receptor A1 [2], at Adenosine receptor A1 [3] (read-out: Ki) and at Adenosine A2 receptor were 1280 nM, 1090 nM and 45500 nM, respectively. Also, the Heart rate in the assay with Rattus norvegicus [11] worked out at 329 beats min-1. The Reduction in the assay with Rattus norvegicus [12] is 2% and 3%. In the assay on Rattus norvegicus [13], this compound had an MAP of 94 mmHg.
As to `CCCCNc1nc2c(NC3CCCC3)ncnc2n1C1O[C@H](CO)[C@@H](O)[C@H]1O` (some centres not stated), in [1], the GTP shift came out at 2.3. Besides, the inhibition constant Ki at Adenosine receptor A1 [2] was 1130 nM; on Adenosine receptor A1 [3] (read-out: Ki), 500 nM; on Adenosine A2 receptor, 12400 nM. For the same compound, the Heart rate in the assay on Rattus norvegicus [11] was found to be 348 beats min-1. Besides, in the assay on Rattus norvegicus [12], the Reduction was 8% and 11%. The compound further returned an MAP in the assay on Rattus norvegicus [13] of 94 mmHg.
